Experimental data taken from PubChem BioAssay.
Results filed as inconclusive are left out. Active and inactive are the calls of the source.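 Rule for the calls, unless noted: active = viability increase at or above a cutoff of the median across tested compounds plus 3 SD (cut at about 8.5% in these data, passing the limit was not always enough); inconclusive = some gains above the cutoff, reason not given; inactive = the rest.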

Assays:
[1] = S. cerevisiae growth inhibition in permissive medium (OD615), pilot counter-assay for S. cerevisiae lifespan shortening project, permissive growth control (AID 705;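 active = growth inhibition above 25% in both replicates, a cutoff set 3 SD above the mean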); settings: OD615, 24 h, at 10 µM, hits give high values
How it was run: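 Material: engineered DeaD yeast; Compound: one dose 10 µM, DMSO 0.25% final; Detection: absorbance (optical density) at 615 nm; Buffer or medium: permissive raffinose/galactose medium; Timing: 24 h exposure, 30 °C.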

[2] = S. cerevisiae growth inhibition in restrictive medium, OD615, pilot screen, restrictive growth control, yeast lifespan reduction project (AID 706;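 active = growth inhibition above a set limit, 3 SD over mean compound inhibition, in both replicates, cut at about 43% in these data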;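 note: modified DeaD lifespan yeast strain shifted to restrictive glucose medium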); settings: OD615, 48 h, at 10 µM, hits give high values
How it was run: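 Buffer or medium: restrictive glucose medium (CSMM-D); test system: modified S. cerevisiae; doses: single dose of 10 µM compound final, 0.25% DMSO; schedule: 48 h compound exposure at 30 °C; detection: absorbance (optical density) measured at 615 nm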

[3] = doxorubicin toxicity protection in MRP-1 cells – H69AR cells, CellTiter-Glo, duplicate, MRP-1 activator project, pilot screen (AID 807); settings: H69AR viability with doxorubicin, CellTiter-Glo luminescence; at 10 µM; hits give high values;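 note: compound pretreatment 18-22 h then 72 h combined with doxorubicin; 0% = doxorubicin alone and 100% = vehicle without doxorubicin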
[4] = viability of HCT116 without oncogenic beta-catenin – human colon tumor cells, pilot screen (AID 823;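 active = cell viability at or below a set limit in both duplicate runs, the limit being the all-compound median minus 4 SD, cut at about 23% in these data, passing the limit was not always enough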;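 note: 0% = wells killed by 20 µM Hyamine and 100% = untreated DMSO cell wells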); settings: HCT116 beta-catenin knockout viability, CellTiter-Glo, 60 h; at 10 µM; hits give low values
[5] = viability of PTEN-null HCT116 cells – cell-based, HCT116 clonal line, CellTiter-Glo, pilot screen (AID 824;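 active = viability at or below 27.92% in each of two runs, the all-compound median minus 4 SD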;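 note: 0% = 20 µM Hyamine control and 100% = vehicle cell control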); settings: HCT116 PTEN-deleted viability, 60 h, at 10 µM, hits give low values
[6] = RAM pathway blockade in budding yeast – dse1pr::URA3 reporter, 5-FOA selection, pilot screen (AID 869;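 active = inhibition over a set limit, the all-compound mean plus 3 SD, in both replicate runs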;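 note: 0% = DMSO wells with no growth and 100% = 10 µM 1-NA-PP1 with full growth; RAM network block rescues cells from 5-FOA so hits raise OD615 growth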); settings: S. cerevisiae dse1pr::URA3 5-FOA growth, OD615, 2 d; at 10 µM; hits give high values; strain carries analog-sensitive mutant Cbk1 kinase
[7] = RAM signaling pathway blockade in yeast – S. cerevisiae, Pdr1DBD-CYC8 efflux-inhibited sensitized strain, primary screen (AID 1298;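 active = RAM network inhibition above 8.4% in each of two replicates, 3 SD over the compound average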;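 note: 0% = DMSO untreated cells without growth and 100% = 10 µM 1-NA-PP1 full growth; higher means more yeast growth rescued from 5-FOA killing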); settings: S. cerevisiae cbk1-as DSE1-URA3 strain, 5-FOA growth OD615, 2 d; at 50 µM; hits give high values

Brc1ccc(-c2nc(-c3ccccn3)no2)o1
inactive: growth inhibition [1] 0.205% | growth inhibition [2] 13% | viability increase [3] -4.55% | viability [4] 73.8% | viability [5] 67.5% | inhibition [6] 2.41% | RAM network inhibition [7] 2.05%

CCC(C)NC(=O)CCCCCn1c(=O)[nH]c2cc(OC)c(OC)cc2c1=O (configuration not stated)
inactive: growth inhibition [1] -18.5% | growth inhibition [2] -7.55% | viability increase [3] -2.36% | viability [4] 88% | viability [5] 93% | inhibition [6] 0.065% | RAM network inhibition [7] 2.96%

COc1cccc(-c2nc(CS(=O)CC(=O)NC3CCCC3)c(C)o2)c1 (configuration not stated)
inactive: growth inhibition [1] -7.39% | growth inhibition [2] 1.47% | viability increase [3] -2.4% | viability [4] 90.3% | viability [5] 95.6% | inhibition [6] 1.09% | RAM network inhibition [7] 1.25%

CN(Cc1ccccc1)C(=O)c1ccc2c(c1)OCCO2
inactive: growth inhibition [1] -14.5% | growth inhibition [2] -4.09% | viability increase [3] -0.29% | viability [4] 89.5% | viability [5] 94.6% | inhibition [6] 1.48% | RAM network inhibition [7] 3.49%

O=C(C1CCCN(S(=O)(=O)c2cccc3cccnc23)C1)N1CCN(c2ccc(F)cc2)CC1 (configuration not stated)
inactive: growth inhibition [1] 2.49% | growth inhibition [2] 2.17% | viability increase [3] -0.16% | viability [4] 47.9% | viability [5] 61.8% | inhibition [6] -0.585% | RAM network inhibition [7] 2.25%

O=C(CN1C(=O)c2ccccc2S1(=O)=O)NC1CC2CCC1C2 (configuration not stated)
inactive: growth inhibition [1] 0.325% | growth inhibition [2] -9.88% | viability increase [3] -1.68% | viability [4] 98.6% | viability [5] 89.9% | inhibition [6] 1.11% | RAM network inhibition [7] -0.63%

CCc1c(C)nc2[nH]nc(-c3ccccc3)n2c1=O
inactive: growth inhibition [1] -20.2% | growth inhibition [2] -10.2% | viability increase [3] 0.32% | viability [4] 96.2% | viability [5] 99.1% | inhibition [6] 1.69% | RAM network inhibition [7] 4.8%

O=C(NCc1cccnc1)c1ccc(CS(=O)(=O)c2ccc(Br)cc2)o1
inactive: growth inhibition [1] -8.28% | growth inhibition [2] -13.7% | viability increase [3] -1.28% | viability [4] 95.3% | viability [5] 92.8% | inhibition [6] 0.655% | RAM network inhibition [7] 3.41%

CCCCNC(=O)Nc1ccc(Br)cn1
inactive: growth inhibition [1] -8.62% | growth inhibition [2] 4.73% | viability increase [3] -1.6% | viability [4] 97.6% | viability [5] 96% | inhibition [6] 0.485% | RAM network inhibition [7] 6.6%

CCOC(=O)c1cnn2c(C(F)(F)F)cc(-c3ccccc3)nc12
inactive: growth inhibition [1] -6.86% | growth inhibition [2] -9.75% | viability increase [3] -3.13% | viability [4] 84% | viability [5] 86.9% | inhibition [6] 2.29% | RAM network inhibition [7] 2.4%

O=C1CC(c2nc3ccccc3[nH]2)CN1c1cccc(C(F)(F)F)c1 (configuration not stated)
inactive: growth inhibition [1] -1.92% | growth inhibition [2] 4.75% | viability increase [3] 6.49% | viability [4] 86% | viability [5] 76.5% | inhibition [6] 1.1% | RAM network inhibition [7] -2.12%

CCOc1ccc(N(CC(=O)N2CCCC2)S(=O)(=O)c2c(C)noc2C)cc1
inactive: growth inhibition [1] -10.4% | growth inhibition [2] 3.47% | viability increase [3] -1.24% | viability [4] 98.3% | viability [5] 95.6% | inhibition [6] 1.08% | RAM network inhibition [7] 10.7%

COCc1cc(C)nc2sc(C(=O)Nc3nccs3)c(N)c12
inactive: growth inhibition [1] -7.22% | growth inhibition [2] 11.6% | viability increase [3] -5.32% | viability [4] 109% | viability [5] 97.5% | inhibition [6] 0.145% | RAM network inhibition [7] 2.07%

Cc1oc(-c2ccccc2)nc1CS(=O)CC(=O)N1CCc2ccccc2C1 (configuration not stated)
inactive: growth inhibition [1] 5.38% | growth inhibition [2] 22.9% | viability increase [3] -2.89% | viability [4] 97.8% | viability [5] 99.8% | inhibition [6] 1.62% | RAM network inhibition [7] 1.69%

COc1ccccc1NC=C1C(=O)OC(C)(C)OC1=O
inactive: growth inhibition [1] -17.5% | growth inhibition [2] -7.71% | viability increase [3] -2.6% | viability [4] 91% | viability [5] 101% | inhibition [6] 0.955% | RAM network inhibition [7] 2.48%

Cc1ccc(-c2nc(CSCC(=O)N3CCN(c4ccccn4)CC3)c(C)o2)cc1
active: viability [4] 20.3%
inactive: growth inhibition [1] -5.27% | growth inhibition [2] 15.5% | viability increase [3] -2.65% | viability [5] 44.5% | inhibition [6] 1.56% | RAM network inhibition [7] -0.57%

Cn1c(=O)c2c(nc(Sc3ncccn3)n2Cc2ccc(Cl)cc2)n(C)c1=O
inactive: growth inhibition [1] -0.82% | growth inhibition [2] 1.5% | viability increase [3] -2.38% | viability [4] 82.4% | viability [5] 71.1% | inhibition [6] 1.8% | RAM network inhibition [7] 0.26%

COc1ccc(C2CC(=O)N3CN(c4ccccc4F)CSC3=C2C#N)cc1OC (configuration not stated)
inactive: growth inhibition [1] 7.21% | growth inhibition [2] 19.4% | viability increase [3] -1.47% | viability [4] 107% | viability [5] 95.5% | inhibition [6] 1.22% | RAM network inhibition [7] 1.24%

Cc1cc(C(=O)NCC2CCCO2)n(-c2ccccc2)n1 (configuration not stated)
inactive: growth inhibition [1] -0.68% | growth inhibition [2] -2.33% | viability increase [3] -1.22% | viability [4] 100% | viability [5] 103% | inhibition [6] 0.28% | RAM network inhibition [7] 2.07%

Cc1ccc(O)c(C(=O)c2cnn(C(=O)Cc3csc(C)n3)c2)c1
inactive: growth inhibition [1] -1.97% | growth inhibition [2] 1.6% | viability increase [3] -0.48% | viability [4] 98.9% | viability [5] 88.3% | inhibition [6] -0.5% | RAM network inhibition [7] -1.67%

Cc1c(C#N)c2ccccc2n1CCOc1ccccc1F
inactive: growth inhibition [1] -5.92% | growth inhibition [2] -11.9% | viability increase [3] 1.94% | viability [4] 69.8% | viability [5] 68.5% | inhibition [6] 2.25% | RAM network inhibition [7] 6.77%

CC1(C(=O)NC2CCCCC2)CCC(=O)N1Cc1cccnc1 (configuration not stated)
inactive: growth inhibition [1] -8.59% | growth inhibition [2] -7.4% | viability increase [3] -0.54% | viability [4] 102% | viability [5] 104% | inhibition [6] 0.95% | RAM network inhibition [7] 0.89%

CCNCCNC(=O)c1c(O)c2cccc3c2n(c1=O)CCC3
inactive: growth inhibition [1] -22.8% | growth inhibition [2] -19% | viability increase [3] -3.02% | viability [4] 82.6% | viability [5] 93.7% | inhibition [6] 0.7% | RAM network inhibition [7] 0.57%

c1ccc(Sc2nc(N3CCCCC3)nc(N3CCCCC3)n2)nc1
inactive: growth inhibition [1] 4.63% | growth inhibition [2] -1.59% | viability increase [3] 0.32% | viability [4] 89.3% | viability [5] 86.5% | inhibition [6] 0.735% | RAM network inhibition [7] 4.97%

O=C(Nc1cc(=O)c2ccccc2o1)N1CCOCC1
inactive: growth inhibition [1] 1.73% | growth inhibition [2] -7.41% | viability increase [3] -2.39% | viability [4] 103% | viability [5] 103% | inhibition [6] 2.6% | RAM network inhibition [7] 1.4%

CCOC(=O)c1c(NC(=O)c2ccco2)sc2c1CCCC2
inactive: growth inhibition [1] -15.7% | growth inhibition [2] -15.4% | viability increase [3] 1.84% | viability [4] 97.8% | viability [5] 101% | inhibition [6] 4.13% | RAM network inhibition [7] 1.41%

CCCCCn1c(CCCNC(=O)CC)nc2ccccc21
inactive: growth inhibition [1] -8.6% | growth inhibition [2] -0.63% | viability increase [3] -2.94% | viability [4] 89% | viability [5] 97.6% | inhibition [6] 0.405% | RAM network inhibition [7] 2.13%

CCCC(=O)N1CCN(c2ccc(C(=O)c3ccc(OC)c(Br)c3)cc2F)CC1
inactive: growth inhibition [1] -14.6% | growth inhibition [2] -18.4% | viability increase [3] -1.74% | viability [4] 96.8% | viability [5] 93.7% | inhibition [6] 1.3% | RAM network inhibition [7] 4.76%

Cc1ccc(-c2nc(CS(=O)(=O)CC(=O)N3CCCCCC3)c(C)o2)cc1
inactive: growth inhibition [1] -2.76% | growth inhibition [2] 0.63% | viability increase [3] -1.22% | viability [4] 50% | viability [5] 70.6% | inhibition [6] 0.26% | RAM network inhibition [7] 4.22%

NC(=O)C1(N2CCCCC2)CCN(S(=O)(=O)c2cc(Cl)ccc2Cl)CC1
inactive: growth inhibition [1] 4.2% | growth inhibition [2] 3.53% | viability increase [3] 0.74% | viability [4] 98.7% | viability [5] 91.1% | inhibition [6] 1.56% | RAM network inhibition [7] 6.42%

CCC(Sc1nncn1C)C(=O)Nc1nnc(-c2ccc(Cl)cc2)s1 (configuration not stated)
inactive: growth inhibition [1] 5.38% | growth inhibition [2] 32.9% | viability increase [3] -2.63% | viability [4] 94.1% | viability [5] 93.5% | inhibition [6] 0.955% | RAM network inhibition [7] 4.37%

CN(C)S(=O)(=O)N1CCC(Cc2ccccc2)CC1
inactive: growth inhibition [1] -9.73% | growth inhibition [2] 3.98% | viability increase [3] -0.78% | viability [4] 85.3% | viability [5] 85% | inhibition [6] -0.275% | RAM network inhibition [7] 1.8%

COc1cc(C2C(C(=O)Nc3ccccc3OC)=C(C)Nc3ncnn32)ccc1O (configuration not stated)
inactive: growth inhibition [1] -14.3% | growth inhibition [2] 14.1% | viability increase [3] -2.38% | viability [4] 100% | viability [5] 95.3% | inhibition [6] 1.42% | RAM network inhibition [7] -0.99%

O=C(CCS(=O)(=O)c1ccccc1)Nc1nc(-c2ccccn2)cs1
active: viability [4] 8.11% | viability [5] 6.03%
inactive: growth inhibition [1] -9.64% | growth inhibition [2] -13.3% | viability increase [3] -8.92% | inhibition [6] 1.85% | RAM network inhibition [7] 3.99%

CC1(C)CC(=O)c2sc(NC(=O)c3ccco3)nc2C1
inactive: growth inhibition [1] -15% | growth inhibition [2] -0.525% | viability increase [3] -2.54% | viability [4] 94.2% | viability [5] 84.1% | inhibition [6] 0.735% | RAM network inhibition [7] 2.58%

COc1ccc(O)c(C(=O)c2cnn(C(=O)c3cc(C)oc3C)c2)c1
inactive: growth inhibition [1] -9.76% | growth inhibition [2] -11.3% | viability increase [3] -1.89% | viability [4] 97.2% | viability [5] 88.7% | inhibition [6] 2.02% | RAM network inhibition [7] 1.5%
